# Reference: ChEMBL document CHEMBL3865807, “Syntheses and photodynamic activity of some glucose-conjugated BODIPY dyes” (Eur J Med Chem, 2016)
# The source made the active and inactive calls. The rule behind the calls is not given here.
# Legend:
# [1] = Drug uptake in cytoplasm of human A549 cells at 1 uM after 0.25 to 3 hrs by Hoechst 33342 staining based fluorescence microscopy; assay type: ADME, cell-based; conditions: a549, 1 µM
# Procedure, shortened: (§1)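 A549 cells on coverslips loaded with dyes (1 µM) for 0.25, 0.5, 1, 2 or 3 h at 37 °C, washed, counterstained with Hoechst 33342 (10 µM), mounted in 70% glycerol; red dye and blue nuclear fluorescence imaged by fluorescence microscopy (40×) and overlaid.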
# A549 [2] = experiment: Photocytotoxicity against human A549 cells assessed as decrease in cell viability at 500 to 5000 nM preincubated for 1 hr followed by 0.77 mW/cm2 white light irradiation measured after 24 hrs by MTT assay; assay type: functional, cell-based; conditions: TDE = time-dependent effect
# Procedure, shortened: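 A549 cells (1×10^4/well), plated overnight, given compound for 1 h in serum-free medium, washed twice with PBS, irradiated 0.5, 1, 2 or 4 h at 0.77 mW/cm² (37 °C, 5% CO₂), then 24 h in regular medium; MTT 0.5 mg/mL for 6 h, formazan dissolved in 0.01 N HCl/10% SDS, A550.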
# [3] = Cytotoxicity against human A549 cells assessed as decrease in cell viability up to 200 uM after 48 hrs under dark condition by MTT assay; assay type: toxicity, cell-based; conditions: a549, 48 h
# Procedure, shortened: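 Dark toxicity: A549 cells treated as in the MTT protocol (1 h compound exposure, serum-free medium, washed) with no light, then assessed at 48 h by MTT (0.5 mg/mL, 6 h, formazan in HCl/SDS, A550).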
# [4] = Photocytotoxicity against human A549 cells assessed as decrease in cell viability preincubated for 1 hr followed by 0.77 mW/cm2 white light irradiation for 80 mins measured after 24 hrs by MTT assay; assay type: functional, cell-based; conditions: A549, light or radiation study
# Procedure, shortened: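 IC50 from MTT: A549 cells (1×10^4/well) given graded compound concentrations 1 h in serum-free DMEM (vehicle ≤0.1% DMSO), washed, photo-exposed 80 min at 0.77 mW/cm², regular medium 24 h; MTT 0.5 mg/mL 6 h, A550; viability relative to vehicle control; four replicates, three experiments, mean ± SEM.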
# [5] = Drug uptake in human A549 cells at 1 uM after 0.25 to 3 hrs by Hoechst 33342 staining based fluorescence microscopy; assay type: ADME, cell-based; conditions: a549, 1 µM; procedure, shortened: as §1
# [6] = Drug uptake in human A549 cells assessed as mean fluorescence intensity at 2.5 uM after 2 hrs by flow cytometry (reference value: 2.4 +/- 1.1); assay type: ADME, cell-based; conditions: a549, 2 h
# [7] = Drug uptake in human A549 cells assessed as mean fluorescence intensity at 2.5 uM after 4 hrs by flow cytometry (reference value: 2.4 +/- 1.1); assay type: ADME, cell-based; conditions: a549, 4 h
# [8] = Drug uptake in human A549 cells assessed as mean fluorescence intensity at 2.5 uM after 8 hrs by flow cytometry (reference value: 2.4 +/- 1.1); assay type: ADME, cell-based; conditions: a549, 8 h
# [9] = Drug uptake in human A549 cells assessed as mean fluorescence intensity at 2.5 uM after 16 hrs by flow cytometry (reference value: 2.4 +/- 1.1); assay type: ADME, cell-based; conditions: a549, 16 h
# [10] = Drug uptake in human A549 cells assessed as mean fluorescence intensity at 2.5 uM after 24 hrs by flow cytometry (reference value: 2.4 +/- 1.1); assay type: ADME, cell-based; conditions: a549, 24 h
# A549 [11] = experiment: Photocytotoxicity against human A549 cells assessed as necrosis at 2.5 uM preincubated for 1 hr followed by 0.77 mW/cm2 white light irradiation for 80 mins measured after 2 hrs by trypan blue staining based phase contrast microscopy; assay type: functional, cell-based
# Procedure, shortened: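 Cells (1×10^5/well) on coverslips treated 1 h with dye (2.5 µM) or 0.1% DMSO, irradiated 80 min, serum added, 2 h later washed, stained with 0.1% trypan blue in PBS for 5 min, then viewed by phase-contrast microscopy at 40×.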
# Bos taurus [12] = organism: Bos taurus; experiment: Binding affinity to calf thymus duplex DNA assessed as decrease in intensities of maximum absorption at 20 uM by spectrophotometric titration analysis
# Bos taurus [13] = organism: Bos taurus; experiment: Binding affinity to calf thymus duplex DNA by UV-visible spectra analysis
# Bos taurus [14] = organism: Bos taurus; experiment: Binding affinity to calf thymus duplex DNA assessed as decrease in intensities of maximum absorption at 20 uM by spectrophotometric titration analysis
Compound,Drug uptake [1],Activity (A549 [2]),Activity [3],IC50 [4] [µM],Drug uptake [5],Flu intensity [6],Flu intensity [7],Flu intensity [8],Flu intensity [9],Flu intensity [10],Activity (A549 [11]),Activity (Bos taurus [12]),Kb (Bos taurus [13]) [×10⁴ /M],Activity (Bos taurus [14])
CCC1=C(C)C2=C(c3ccccc3)c3c(C)c(CC)c(C)n3[B-](F)(F)[N+]2=C1/C=C/c1ccc(O[C@H]2O[C@H](CO)[C@@H](O)[C@H](O)[C@H]2O)cc1,Active,Tde,Non-Toxic,2.5,–,–,–,–,–,–,–,–,–,–
CCC1=C(C)C2=C(C)c3c(C)c(CC)c(C)n3[B-](F)(F)[N+]2=C1C,–,–,–,6.8,Active,–,–,–,–,–,–,–,–,–
CCC1=C(C)C2=C(C)c3c(C)c(CC)c(C)n3[B-](F)(F)[N+]2=C1/C=C/c1ccc(O)cc1,Active,Tde,Non-Toxic,6.5,–,88,53.7,43.9,40.9,38.4,–,–,–,–
CCC1=C(C)C2=C(c3ccc(O)cc3)c3c(C)c(CC)c(C)n3[B-](F)(F)[N+]2=C1C,Active,Tde,Non-Toxic,2.1,–,–,–,–,–,–,Active,–,–,–
CCC1=C(C)C2=C(c3ccc(O[C@H]4O[C@H](CO)[C@@H](O)[C@H](O)[C@H]4O)cc3)c3c(C)c(CC)c(C)n3[B-](F)(F)[N+]2=C1C,Active,Tde,Non-Toxic,> 10,–,–,–,–,–,–,–,Active,3.4,Active
CCC1=C(C)C2=C(c3ccccc3)c3c(C)c(CC)c(C)n3[B-](F)(F)[N+]2=C1/C=C/c1ccc(O)cc1,Active,Tde,Non-Toxic,6.4,–,–,–,–,–,–,–,–,–,–
